Measurements taken from ChEMBL document CHEMBL1132225, “Novel antidiabetic and hypolipidemic agents. 3. Benzofuran-containing thiazolidinediones” (J Med Chem, 1999).
Values joined by “and” are separate entries in the source; they are usually repeats but may differ in a detail not shown here. Equal values may be shown once. Values belong to the compound of their own block, whether it stands above or below them. Active and inactive are the calls of the source. The calls are words filed in the database; no cut-off is given here.

Key:
Mus musculus [1] = test: Percent reduction of plasma glucose (PG) after 6 days of treatment. It is the mean of standard deviation observed in plasma glucose (PG) in db/db mice at dose of 200 mg/kg/day; type: functional; conditions: route oral
Mus musculus [2] = species on record: Mus musculus; test: Percent reduction of plasma glucose after 6 days of treatment (various doses).; type: functional
Mus musculus [3] = species on record: Mus musculus; test: The compound was tested for percent reduction of plasma triglyceride after 6 days of treatment; not active; type: functional, organism-based
Mus musculus [4] = test: Percent reduction in plasma triglyceride (TG) after 6 days of treatment. It is the mean of standard deviation observed in plasma triglyceride (TG) in db/db mice at dose of 200 mg/kg/day; NA = Not Active; type: functional, organism-based
Mus musculus [5] = test: Percent reduction of plasma glucose (PG) after 6 days of treatment. It is the mean of standard deviation observed in plasma glucose (PG) in db/db mice at dose of 30 mg/kg/day; type: functional; conditions: route oral
Rattus norvegicus [6] = species on record: Rattus norvegicus; test: The AUC(0-infinity) values in female wistar rats.; type: ADME, organism-based; design: time infinity; conditions: in vivo
[7] = The Cmax values in female wistar rats.; type: ADME, organism-based; conditions: rat, in vivo
[8] = Pharmacokinetic Parameter, AUC (0-infinity) is the area under the plasma concentration versus time curve extrapolated to infinity in Female Wistar Rats at 100 mg/kg by po administration; type: ADME, organism-based; design: time infinity, dose 100 mg/kg, route oral; conditions: rat, read-out: AUC 0-infinity
[9] = The half life period in female wistar rats.; type: ADME, organism-based; conditions: rat, in vivo
Outline: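 Female Wistar rats (200–225 g), fasted 12 h overnight with water, fed 3 h post-dose; single 100 mg/kg oral dose as 0.5% CMC suspension. Retro-orbital blood sampled at multiple times; 0.2 mL plasma extracted, analysed by reverse-phase C18 HPLC with internal standard. Parameters by noncompartmental analysis; mean ± SD, n = 4.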

[10] = Pharmacokinetic Parameter, Cmax is observed maximum plasma concentration in Female Wistar Rats at 100 mg/kg by po administration; type: ADME, organism-based; design: dose 100 mg/kg, route oral; conditions: rat
[11] = Pharmacokinetic Parameter, Kel is elimination rate constant in Female Wistar Rats at 100 mg/kg by po administration; type: ADME, organism-based; design: dose 100 mg/kg, route oral; conditions: rat, in vivo
[12] = Pharmacokinetic Parameter, half life period measured in Female Wistar Rats at 100 mg/kg by po administration; type: ADME, organism-based; design: dose 100 mg/kg, route oral; conditions: rat, in vivo
[13] = The Kel values in female wistar rats.; type: ADME, organism-based; conditions: rat, in vivo
[14] = The Tmax values in female wistar rats.; type: ADME, organism-based; conditions: rat, in vivo
[15] = Pharmacokinetic Parameter, Tmax is the time at which maximum concentration (Cmax) is reached in Female Wistar Rats at 100 mg/kg by po administration; type: ADME, organism-based; design: dose 100 mg/kg, route oral; conditions: rat, in vivo
Mus musculus [16] = test: Percent reduction in plasma triglyceride (TG) after 6 days of treatment. It is the mean of standard deviation observed in plasma triglyceride (TG) in db/db mice at dose of 100 mg/kg/day; type: functional; conditions: route oral
Mus musculus [17] = test: Percent reduction in plasma triglyceride (TG) after 6 days of treatment. It is the mean of standard deviation observed in plasma triglyceride (TG) in db/db mice at dose of 30 mg/kg/day; type: functional; conditions: route oral
Rattus norvegicus [18] = species on record: Rattus norvegicus; test: The AUC(0-t)values in female wistar rats.; type: ADME, organism-based; conditions: in vivo
Mus musculus [19] = test: Percent reduction of plasma glucose (PG) after 6 days of treatment. It is the mean of standard deviation observed in plasma glucose (PG) in db/db mice at dose of 100 mg/kg/day; type: functional; conditions: route oral
[20] = Pharmacokinetic Parameter, AUC (0-t) is the area under the plasma concentration versus time curve in Female Wistar Rats at 100 mg/kg by po administration; type: ADME, organism-based; design: dose 100 mg/kg, route oral; conditions: rat
Mus musculus [21] = species on record: Mus musculus; test: The compound was tested for percent reduction of plasma triglyceride after 6 days of treatment.; type: functional; design: concentration or dose not given beside the values
[22] = biological target: T1, Peroxisome proliferator-activated receptor alpha (Homo sapiens) (UniProt Q07869); test: Compound was tested for fold transactivation of human Peroxisome proliferator activated receptor alpha at 50 uM
T1 sequence (whole entry): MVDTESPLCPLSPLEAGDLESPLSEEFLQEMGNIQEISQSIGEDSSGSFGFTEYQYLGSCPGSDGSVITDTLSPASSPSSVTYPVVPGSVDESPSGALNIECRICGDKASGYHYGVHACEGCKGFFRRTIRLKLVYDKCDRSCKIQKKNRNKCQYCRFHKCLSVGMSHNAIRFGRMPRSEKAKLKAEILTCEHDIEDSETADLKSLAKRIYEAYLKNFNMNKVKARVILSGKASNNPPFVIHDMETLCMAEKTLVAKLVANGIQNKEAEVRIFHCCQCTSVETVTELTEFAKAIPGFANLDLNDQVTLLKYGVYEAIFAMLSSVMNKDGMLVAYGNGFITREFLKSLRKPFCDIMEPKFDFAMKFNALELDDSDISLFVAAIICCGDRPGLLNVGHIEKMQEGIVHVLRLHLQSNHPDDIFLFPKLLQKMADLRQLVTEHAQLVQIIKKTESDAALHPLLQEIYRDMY

[23] = biological target: T2, Peroxisome proliferator-activated receptor gamma (Homo sapiens) (UniProt P37231); test: The fold activation against 1 amino acids 174-475)
T2 sequence (whole entry): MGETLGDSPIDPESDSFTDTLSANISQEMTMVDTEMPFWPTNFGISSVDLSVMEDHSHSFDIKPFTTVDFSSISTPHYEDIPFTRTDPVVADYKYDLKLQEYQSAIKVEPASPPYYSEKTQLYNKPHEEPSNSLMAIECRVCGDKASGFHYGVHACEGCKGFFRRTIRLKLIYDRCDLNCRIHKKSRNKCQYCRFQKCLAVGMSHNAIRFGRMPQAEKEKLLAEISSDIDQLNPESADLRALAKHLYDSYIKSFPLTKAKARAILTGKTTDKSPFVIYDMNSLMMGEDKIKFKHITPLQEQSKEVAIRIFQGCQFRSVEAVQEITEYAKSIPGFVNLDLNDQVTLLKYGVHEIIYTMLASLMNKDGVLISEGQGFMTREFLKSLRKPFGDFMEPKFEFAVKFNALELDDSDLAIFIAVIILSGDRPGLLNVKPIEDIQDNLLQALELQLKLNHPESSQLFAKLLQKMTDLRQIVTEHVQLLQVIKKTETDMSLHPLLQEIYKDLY

[24] = biological target: T1, Peroxisome proliferator-activated receptor alpha (Homo sapiens); test: The fold activation against 50 u M Peroxisome proliferator activated receptor alpha(amino acids 167-468)
Mus musculus [25] = test: Percent reduction of plasma glucose (PG) after 6 days of treatment. It is the mean of standard deviation observed in plasma glucose (PG) in db/db mice at dose of 100 mg/kg/day; NA = Not Active; type: functional, organism-based
Mus musculus [26] = species on record: Mus musculus; test: The compound was tested for percent reduction of plasma glucose after 6 days of treatment; Not Active; type: functional, organism-based
Mus musculus [27] = test: Percent reduction in plasma triglyceride (TG) after 6 days of treatment. It is the mean of standard deviation observed in plasma triglyceride (TG) in db/db mice at dose of 100 mg/kg/day; NA = Not Active; type: functional
Mus musculus [28] = species on record: Mus musculus; test: The compound was tested for percent reduction of plasma triglyceride after 6 days of treatment; Not Active; type: functional, organism-based

SMILES: Cc1c(C)c2c(c(C)c1O)C(COc1ccc(/C=C3\SC(=O)NC3=O)cc1)C(C)(C)O2 (stereo not given)
PG (Mus musculus [1]): 11%
Reduction (Mus musculus [2]): 11%
Reduction (Mus musculus [3]): inactive
TG (Mus musculus [4]): inactive

AUC (Rattus norvegicus [6]): 23600 ng·h/mL
Cmax [7]: 1250 ng/mL
AUC(0-inf) [8]: 23600 ng·h/mL
half-life [9]: 13.1 h
Cmax [10]: 1250 ng/mL
k el [11]: 1.39e-05 s⁻¹
half-life [12]: 13.1 h
k el [13]: 1.39e-05 s⁻¹
Tmax [14]: 3.5 h
Tmax [15]: 3.5 h
AUC (Rattus norvegicus [18]): 15500 ng·h/mL
AUC(0-t) [20]: 15500 ng·h/mL
SMILES: Cc1c(C)c2c(c(C)c1OCc1ccccc1)C(CN1CCC[C@H]1COc1ccc(/C=C3\SC(=O)NC3=O)cc1)C(C)(C)O2 (stereo not given in full) [listing 1 of 2 here]
PG (Mus musculus [5]): 40%
Reduction (Mus musculus [2]): 66% and 40%
TG (Mus musculus [16]): 52%
TG (Mus musculus [17]): 38%
PG (Mus musculus [19]): 66%
Reduction (Mus musculus [21]): 52% and 38%

Transactivation [22]: 0.43 fold
Fold activation [23]: 1.03
Fold activation [24]: 0.43
SMILES: Cc1c(C)c2c(c(C)c1OCc1ccccc1)C(CN1CCC[C@H]1COc1ccc(/C=C3\SC(=O)NC3=O)cc1)C(C)(C)O2 (stereo not given in full) [listing 2 of 2 here]

Transactivation [22]: 0.33 fold
Fold activation [23]: 0.17
Fold activation [24]: 0.33
SMILES: Cc1c(C)c2c(c(C)c1OCc1ccccc1)C(CN1CCC[C@H]1COc1ccc(CC3SC(=O)NC3=O)cc1)C(C)(C)O2 (stereo not given in full)

SMILES: Cc1oc2c(C)c(C)c(OCc3ccccc3)c(C)c2c1CN1CCC[C@@H](Oc2ccc(/C=C3\SC(=O)NC3=O)cc2)C1
PG (Mus musculus [25]): inactive
Reduction (Mus musculus [26]): inactive
TG (Mus musculus [27]): inactive
Reduction (Mus musculus [3]): inactive

SMILES: Cc1c(C)c2c(c(C)c1OCc1ccccc1)C(CN1CCC[C@@H](Oc3ccc(/C=C4\SC(=O)NC4=O)cc3)C1)C(C)(C)O2 (stereo not given in full)
PG (Mus musculus [25]): inactive
Reduction (Mus musculus [26]): inactive
TG (Mus musculus [16]): 52%
Reduction (Mus musculus [21]): 52%

SMILES: Cc1oc2c(C)c(C)c(O)c(C)c2c1CN1CCC[C@@H](Oc2ccc(/C=C3\SC(=O)NC3=O)cc2)C1
Reduction (Mus musculus [2]): 22%
TG (Mus musculus [27]): inactive
PG (Mus musculus [19]): 22%
Reduction (Mus musculus [28]): inactive

SMILES: Cc1c(C)c2c(c(C)c1O)C(CN(C)CCOc1ccc(/C=C3\SC(=O)NC3=O)cc1)C(C)(C)O2 (stereo not given)
Reduction (Mus musculus [2]): 28%
TG (Mus musculus [27]; route oral): 76%
PG (Mus musculus [19]): 28%
Reduction (Mus musculus [21]): 76%

SMILES: Cc1c(C)c2c(c(C)c1O)C(COc1ccc(CC3SC(=O)NC3=O)cc1)C(C)(C)O2 (stereo not given)
Reduction (Mus musculus [2]): 12%
Reduction (Mus musculus [21]): 31%

Transactivation [22]: 0.46 fold
Fold activation [23]: 1.21
Fold activation [24]: 0.46
SMILES: Cc1c(C)c2c(c(C)c1O)C(CN1CCC[C@H]1COc1ccc(CC3SC(=O)NC3=O)cc1)C(C)(C)O2 (stereo not given in full)
PG (Mus musculus [5]): 28%
Reduction (Mus musculus [2]): 37% and 28%
TG (Mus musculus [16]): 33%
TG (Mus musculus [17]): 29%
PG (Mus musculus [19]): 37%
Reduction (Mus musculus [21]): 33% and 29%
